# Arrestin-AP2 inh: blocks beta-arrestin peptide binding to AP2 adaptin. 340,000 compounds, 0.31% hits. FITC-arrestin peptide / GST-AP2 beads, flow cytometry; AP2 beta2 appendage carries R879A mutation. inhibition, % at 10 µM;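 active = inhibition above a set limit, near 3 SD of compounds lacking own fluorescence, cut at about 54% in these data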;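 note: plate controls were DMSO wells for no effect and 5 µM unlabelled arrestin peptide for full effect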
#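 System: GST-tagged AP2 beta2-adaptin appendage (R879A) on 4 µm glutathione beads / Reagent: FITC-arrestin peptide, 50 nM / Detection: HyperCyt-sampled flow cytometry, FL1 channel, ex 488/em 535 nm / Timing: 12 min plus 1 h, RT / Buffer or medium: PBS plus Tween 20 (0.05%) and BSA (0.1%)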
# FAS-TE inh: FAS thioesterase (human) inhibition; P49327; recombinant FAS-TE, OMFH fluorogenic substrate, fluorescence endpoint; inhibition, % at 15 µM; 360,000 compounds, 0.67% hits;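 active = compounds whose normalised, plate-corrected inhibition of enzyme fluorescence in the single-dose primary screen is 50% or more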;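 note: 0% = DMSO with enzyme and 100% = substrate without enzyme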
# GASC-1 inh: human JMJD2C demethylase inhibition; 330,000 compounds, 0.069% hits; GST-JMJD2C(1-420) H3K9me3 demethylation, DELFIA europium; Q9H3R0; inhibition, % at 2.35 µM;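 active = more than half of a compound's replicate wells show inhibition beyond 50%, single wells judged on their own value; inconclusive = some, but no more than half, of replicates pass 50% inhibition; inactive = no replicate passes 50% inhibition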;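 note: signal counts dimethyl H3K9 product captured on neutravidin plate; 0% = median of DMSO wells and 100% = 0.3 times that DMSO median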
# Target sequence (Q9H3R0 1-420 limits assumed): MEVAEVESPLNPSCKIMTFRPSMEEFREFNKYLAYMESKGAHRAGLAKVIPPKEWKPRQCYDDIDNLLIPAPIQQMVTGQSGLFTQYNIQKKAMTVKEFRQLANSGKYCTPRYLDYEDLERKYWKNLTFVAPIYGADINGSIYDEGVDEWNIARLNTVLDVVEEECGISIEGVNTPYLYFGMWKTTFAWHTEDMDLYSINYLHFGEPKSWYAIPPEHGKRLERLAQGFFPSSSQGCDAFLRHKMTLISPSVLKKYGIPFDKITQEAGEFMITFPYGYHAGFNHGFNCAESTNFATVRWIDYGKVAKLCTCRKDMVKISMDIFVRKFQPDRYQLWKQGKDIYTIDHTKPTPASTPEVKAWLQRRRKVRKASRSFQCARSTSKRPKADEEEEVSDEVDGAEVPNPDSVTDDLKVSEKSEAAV
# SENP1 FRET inh: SENP1 (human) catalytic domain inhibition. recombinant SENP1 catalytic domain, CyPet-SUMO1-YPet FRET cleavage. 360,000 compounds, 0.21% hits. Q9P0U3. inhibition, % at 10 µM;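 active = inhibition at least 30% at 10 µM, raw YFP signal under a set limit, fluorescence ratio 0.5 to 1.5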;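 note: 0% = enzyme with DMSO and 100% = no enzyme wells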
# Target sequence (Q9P0U3 419-644 limits assumed): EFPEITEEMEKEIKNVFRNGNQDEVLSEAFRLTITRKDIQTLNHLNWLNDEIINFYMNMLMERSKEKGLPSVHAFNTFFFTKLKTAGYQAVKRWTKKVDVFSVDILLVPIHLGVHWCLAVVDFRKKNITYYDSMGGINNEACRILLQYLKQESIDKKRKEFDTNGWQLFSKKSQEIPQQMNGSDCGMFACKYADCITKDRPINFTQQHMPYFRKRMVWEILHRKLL
#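 Test system: human SENP1 catalytic domain; medium: Tris pH 8 buffer plus EDTA, NaCl, BME, BSA, NP40, catalase; incubation: 50 min reaction at room temperature; technique: FRET, CFP and YFP emission; controls: no-enzyme low control and enzyme-plus-DMSO high control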
# SENP1 inh conf: confirmation of human SENP1 SUMO protease inhibitors. recombinant SENP1, CyPet-SUMO1-YPet FRET cleavage. inhibition, % at 10 µM. shares compounds with SENP1 FRET inh. 520 compounds, 34% hits. AID 651678; in the data active = inhibition mostly above about 35%, no sharp cut-off; inactive = mostly below about 32%;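 note: 0% = enzyme with DMSO and 100% = no enzyme control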
# SENP1 kinetic: SENP1 (human) inhibition, kinetic confirmation. shares compounds with SENP1 FRET inh. recombinant SENP1, CyPet-SUMO1-YPet FRET kinetic cleavage. inhibition, % at 10 µM. 520 compounds, 26% hits. AID 651690; in the data active = inhibition mostly above about 32%, no sharp cut-off; inactive = mostly below about 29%;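 note: 0% = DMSO with enzyme and 100% = no enzyme substrate only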
# The depositor's hits bear a star; ? = inconclusive; nt = not tested or not shown. The list is not random: actives were taken first. Their share in the collection is about 1.1%.
SMILES,Arrestin-AP2 inh,FAS-TE inh,GASC-1 inh,SENP1 FRET inh,SENP1 inh conf,SENP1 kinetic
CCNC(=O)c1cc2c(c(-c3cccc(-c4ccccc4F)c3)n1)[C@@H](CCO)N(C(=O)CC1CC1)C2,nt,3,nt,2,nt,nt
O=C1CSC(=S)N1/N=C/c1cc(Br)ccc1O,nt,nt,1,nt,nt,nt
COc1ccccc1N1C(=O)S/C(=C\c2ccc(C)s2)C1=O,39,-15,4,40*,13,14
COc1ccc(C2C(C(C)=O)=C(C)N=c3s/c(=C\c4ccco4)c(=O)n32)c(OC)c1 (stereo not given),10,8,7,37*,41*,32*
Cc1ccc(-c2nc3ncccn3c2Nc2ccc3c(c2)OCO3)o1,42,-4,-4,43*,19,13
COc1ccc(NC(=O)CN(C)C(=O)Cc2ccc3c(c2)OCCO3)cc1,12,-5,0,4,nt,nt
CC[C@@]12C(=O)N(c3cccc(Cl)c3)C(=O)N1[C@H](c1cccc(C)c1)[C@@H]1C(=O)N(Cc3ccccc3)C(=O)[C@@H]12,37,17,-4,1,nt,nt
CCOC(=O)N1CCN(C(=O)CSCc2ccc(C)cc2)CC1,24,-5,5,4,nt,nt
CC(C)OC(=O)/C(C#N)=C/c1cn(Cc2ccccc2)c2ccccc12,1,24,-1,-74,nt,nt
COc1ccc(N2C(=O)C3CCCN3C2c2ccccc2)cc1Cl (stereo not given),13,-7,-14,-2,nt,nt
Nc1ccccc1C=C1Cc2ccccc2C1=O,32,-5,nt,56*,10,-5
O=C(CSc1n[nH]c(=O)n1C1CC1)Nc1ccc(F)c(Cl)c1,29,-8,-6,44*,11,8
Cc1cc(C(F)(F)F)nc(SCCN2CCOCC2)c1C#N,-53,1,60,-27,nt,nt
COc1cc([C@H]2c3c(cc(OC)c(O)c3OC)C[C@@H](CO)[C@@H]2CO[C@@H]2O[C@H](CO)[C@@H](O)[C@H](O)[C@H]2O)cc(OC)c1O,-2,-1,2,40*,33*,22
O=C(C1=C(Nc2ccccc2)c2ccccc2S(=O)(=O)N1)c1ccccc1,6,23,11,49*,22,24
CC(=O)Oc1ccc(N2C(=O)C3C(C2=O)C(C(=O)c2ccc(Cl)cc2)N2CCCC32)cc1 (stereo not given),9,4,-6,61*,86*,45*
CCOc1ccc2oc(=O)cc(CN3CCN(C(=O)c4ccco4)CC3)c2c1,19,-1,0,-2,nt,nt
CCOc1ccccc1NC(=O)COn1nnc2ccccc21,2,-2,-8,1,nt,nt
COc1ccc(OC)c(/C=C2\SC(=S)N(N3CCOCC3)C2=O)c1,-7,2,14,39*,3,0
Nc1nn(-c2ccccc2)c2ccc([N+](=O)[O-])cc12,0,0,-24,32*,32,8
CN1C(=O)/C(=C\c2ccc(OC(=O)c3ccco3)cc2)SC1=S,-3,-2,3,44*,11,6
Cc1ccc(S(=O)(=O)/C(C#N)=C/c2c(N3CCN(C)CC3)nc3ccccn3c2=O)cc1,1,18,-18,-16,nt,nt
Cn1cc(S(=O)(=O)N2CCN(c3ccccc3)CC2)c(=O)n(C)c1=O,1,-4,2,0,nt,nt
CCN1/C(=C/C=C2/SC(=Nc3cccc4ncccc34)N(C)C2=O)Sc2ccccc21,10,-21,nt,37*,4,8
COc1ccc(CC(NC(C)=O)C(=O)NC2CCN(C(=O)c3cccc(Cl)c3)CC2)cc1OC (stereo not given),-5,-3,-18,1,nt,nt
SMILES,Arrestin-AP2 inh,FAS-TE inh,GASC-1 inh,SENP1 FRET inh,SENP1 inh conf,SENP1 kinetic
OC[C@H]1O[C@@H](c2nc(-c3ccc4c(c3)CCO4)no2)[C@H](O)[C@@H](O)[C@H]1O,nt,-12,nt,0,nt,nt
COc1ccc(N=Cc2ccccc2O)cc1,-13,-6,nt,-4,nt,nt
CCN1CCN(C(=O)C2CCN(S(=O)(=O)c3ccc4c(c3)NC(=O)C(C)S4)CC2)CC1 (stereo not given),5,0,-30,1,nt,nt
COc1ccc(-c2ccc3c(c2)S(=O)(=O)c2cccc(C(=O)NCCOc4ccccc4)c2C3=O)cc1OC,28,-8,0,59*,68*,49*
O=C(c1ccc([N+](=O)[O-])s1)N1CCc2ccccc21,-6,-5,-7,55*,11,11
COc1ccccc1/C=C/CN1CCSCC1,-10,-4,7,-1,nt,nt
Cn1c(=O)oc2cc(S(=O)(=O)Nc3cccc4c3CCCC4)ccc21,-5,-21,-11,33*,13,17
Cc1cc(C)n2c(Nc3c(C)cccc3C)c(-c3cccnc3)nc2n1,nt,-13,nt,64*,39*,27
Cc1ccc2c(c1)C(=C(C#N)C#N)CCN2,1,-25,nt,36*,52*,33*
Cc1cc2nc(-c3nnnn3Cc3ccccc3)c(=O)[nH]c2cc1C,nt,-8,nt,-23,nt,nt
Cn1c(=O)oc2cc(S(=O)(=O)N3CCN(c4ccc(F)cc4)CC3)ccc21,25,-17,0,37*,6,3
Cc1ccc(NS(=O)(=O)c2cc(NC(=O)c3cc(=O)[nH]c(=O)[nH]3)ccc2Cl)c(C)c1,-6,7,11,-3,nt,nt
COc1cc(/C=C2\SC(=S)N(CC(=O)O)C2=O)ccc1OC(=O)c1ccco1,4,2,5,39*,83*,63*
N#C/C(C(=O)NCCc1ccccc1)=C1/N=C(NC(=O)c2cccs2)c2ccccc21,24,30,6,36*,-27,5
COc1ccc(C)cc1N(C(=O)c1ccco1)C(C(=O)NC1CCCC1)c1cc(OC)c(OC)c(OC)c1 (stereo not given),-6,0,16,0,nt,nt
Clc1ccc(Nc2nc(C3CC3)cs2)cc1,18,6,4,3,nt,nt
CCn1cc(C(=O)NCCCN(C)c2ccccc2)c(=O)c2cc(S(=O)(=O)N(C)C)ccc21,10,32,-4,-1,nt,nt
CCOc1ccccc1OCCCC(=O)Nc1ccc(S(=O)(=O)Nc2cc(C)nc(C)n2)cc1,-1,-8,nt,-1,nt,nt
COc1ccc(N=C2SCC(=O)N2CCc2ccc(OC)c(OC)c2)cc1,-11,2,-26,1,nt,nt
O=[N+]([O-])c1ccc2c(c1)nnn2-c1ccccc1,36,15,7,1,nt,nt
C=CCc1c(C)nc(-c2ccccc2)nc1Nc1ccccc1O,6,17,1,47*,15,11
Cc1n[nH]c(C)c1S(=O)(=O)N(CC(=O)NC1CCCC1)c1ccc(C(C)C)cc1,7,7,-6,0,nt,nt
C=CCC(O)(CC=C)CNC(=O)c1ccc(OC)c(OC2CCN(C(C)=O)CC2)c1,-23,-6,53,-1,nt,nt
Cc1ccc([C@@H]2C[C@H]3[C@@H](CN2S(=O)(=O)c2ccc(C)cc2)C(=O)C[C@@H](c2ccccc2)N3S(=O)(=O)c2ccc(C)cc2)cc1,nt,31,nt,1,nt,nt
Cc1ccc(C(=O)CCC(=O)OCC(=O)Nc2ccccc2SCC#N)cc1,-6,-6,-6,46*,15,15
CCCCNC(=O)C1(C)CCN1C(=O)c1cccnc1Oc1ccccc1 (stereo not given),nt,-6,nt,-2,nt,nt
Cc1nc(C)c(C(=O)OCC(=O)Nc2ccccc2SCC#N)s1,-7,-16,5,45*,6,8
CC[C@@]12C(=O)N(c3cccc(Br)c3)C(=O)N1[C@H](c1ccc(OC)cc1)[C@@H]1C(=O)N(C(C)(C)C)C(=O)[C@@H]12,16,14,2,1,nt,nt

# Source: PubChem BioAssay (several laboratories)
